The target of assay [1] is T1, Gonadotropin-releasing hormone receptor (Rattus norvegicus) (UniProt P30969).
T1 sequence (whole entry): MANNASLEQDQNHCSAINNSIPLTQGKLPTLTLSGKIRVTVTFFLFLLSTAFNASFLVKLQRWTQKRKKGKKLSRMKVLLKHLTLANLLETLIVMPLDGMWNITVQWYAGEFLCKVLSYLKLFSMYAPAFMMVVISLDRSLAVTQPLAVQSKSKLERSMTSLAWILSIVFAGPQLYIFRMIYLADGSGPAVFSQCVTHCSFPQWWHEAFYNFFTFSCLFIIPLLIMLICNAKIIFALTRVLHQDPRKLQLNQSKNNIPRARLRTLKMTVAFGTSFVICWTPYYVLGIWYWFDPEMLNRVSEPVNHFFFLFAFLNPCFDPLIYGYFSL
Put plainly: In vitro potency to inhibit GnRH-mediated LH secretion by cultured pituitary cells relative to [Ac-delta-Pro1,DFpa2,DTrp36]GnRH. The format is functional, cell-based. Conditions: Pituitary gland cell. The essentials: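 Dispersed rat pituitary cells in culture; antagonist inhibition of GnRH-stimulated LH secretion. Potency expressed relative to standard antagonist [Ac-Δ3Pro1,D4FPhe2,DTrp3,6]GnRH taken as 1.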

The target of assay [2] is T1, Gonadotropin-releasing hormone receptor (Rattus norvegicus). As to the kind of experiment: Duration of action, measured using castrated male rat assay to inhibit luteinizing hormone release.; fully active at 24 hr but not at 48 hr. Type of assay: functional.
Assay [3] is filed under the species Rattus norvegicus. Put plainly: Effect in the anti ovulatory assay (AOA) in rats expressed as no. of rats ovulating/No of rats treated at 1.0 mg; 5/8. Type of assay: functional.
The species named for assay [4] is Rattus norvegicus. Put plainly: Effect in the anti ovulatory assay (AOA) in rats expressed as no. of rats ovulating/No of rats treated at 0.5 mg; 3/4. Type of assay: functional.
The species named for assay [5] is Rattus norvegicus. Put plainly: Duration of action measured using castrated male rat assay to inhibit luteinizing hormone release.; In active at 24 hr. The format is functional, organism-based.
Assay [6] is filed under the species Rattus norvegicus. Put plainly: Effect in the anti ovulatory assay (AOA) in rats expressed as no. of rats ovulating/No of rats treated at 2.5 mg; 3/3. The format is functional.
For assay [7], the species on record is Rattus norvegicus. As to the kind of experiment: Effect in the anti ovulatory assay (AOA) in rats expressed as no. of rats ovulating/No of rats treated at 0.5 mg; 4/4. The format is functional.
Assay [8] is filed under the species Rattus norvegicus. Put plainly: Effect in the anti ovulatory assay (AOA) in rats expressed as no. of rats ovulating/No of rats treated at 1.0 mg; 1/8. The format is functional.
For assay [9], the species on record is Rattus norvegicus. As to the kind of experiment: Effect in the anti ovulatory assay (AOA) in rats expressed as no. of rats ovulating/No of rats treated at 1.0 mg; 2/8. The format is functional.
The species entered for assay [10] is Rattus norvegicus. As to the kind of experiment: Effect in the anti ovulatory assay (AOA) in rats expressed as no. of rats ovulating/No of rats treated at 0.5 mg; 3/3. The format is functional.
For assay [11], the species on record is Rattus norvegicus. As to the kind of experiment: Effect in the anti ovulatory assay (AOA) in rats expressed as no. of rats ovulating/No of rats treated at 1.0 mg; 3/7. The format is functional.
The species named for assay [12] is Rattus norvegicus. Put plainly: Duration of action measured using castrated male rat assay to inhibit luteinizing hormone release.; fully active at 48 hr but not at 72 hr. The format is functional.
The species entered for assay [13] is Rattus norvegicus. Put plainly: Effect in the anti ovulatory assay (AOA) in rats expressed as no. of rats ovulating/No of rats treated at 100 mg; 0/4. Type of assay: functional.
For assay [14], the species on record is Rattus norvegicus. Put plainly: Effect in the anti ovulatory assay (AOA) in rats expressed as no. of rats ovulating/No of rats treated at 50 mg; 4/8. The format is functional.
The species named for assay [15] is Rattus norvegicus. Put plainly: Effect in the anti ovulatory assay (AOA) in rats expressed as no. of rats ovulating/No of rats treated at 10 mg; 2/2. Type of assay: functional.

Active and inactive are the calls of the source. The rule behind the calls is not given here.

As for `CC(=O)NCC(=O)Nc1ccc(C[C@H](NC(=O)[C@H](CO)NC(=O)[C@@H](Cc2cccnc2)NC(=O)[C@@H](Cc2ccc(Cl)cc2)NC(=O)[C@@H](Cc2ccc3ccccc3c2)NC(C)=O)C(=O)N[C@H](Cc2ccc(NC(=O)CNC(C)=O)cc2)C(=O)N[C@@H](CC(C)C)C(=O)N[C@@H](CCCCNC(C)C)C(=O)N2CCC[C@H]2C(=O)N[C@H](C)N)cc1`, in assay [1], the Relative potency was 0.85. The Duration of action in [2] worked out at 24 h. Further, the entries for the “No. of rats ovulated” value in the assay filed under Rattus norvegicus [3] and in the assay filed under Rattus norvegicus [4] were 5 and 3, respectively.
With `CC(=O)NCCCC[C@H](NC(=O)[C@H](CO)NC(=O)[C@@H](Cc1cccnc1)NC(=O)[C@@H](Cc1ccc(Cl)cc1)NC(=O)[C@@H](Cc1ccc2ccccc2c1)NC(C)=O)C(=O)N[C@H](CCCCNC(C)=O)C(=O)N[C@@H](CC(C)C)C(=O)N[C@@H](CCCCNC(C)C)C(=O)N1CCC[C@H]1C(=O)N[C@H](C)N`, in the assay filed under Rattus norvegicus [5], the Duration of action result is “inactive”. In addition, the Relative potency in assay [1] amounted to 0.36. In addition, in the assay listed under Rattus norvegicus [6], the “No. of rats ovulated” value came to 3.
Regarding `CC(=O)N[C@H](Cc1ccc2ccccc2c1)C(=O)N[C@H](Cc1ccc(Cl)cc1)C(=O)N[C@H](Cc1cccnc1)C(=O)N[C@@H](CO)C(=O)N[C@@H](Cc1ccc(NC(=O)[C@@H](C)Nc2n[nH]c(N)n2)cc1)C(=O)N[C@H](Cc1ccc(NC(=O)[C@H](C)Nc2n[nH]c(N)n2)cc1)C(=O)N[C@@H](CC(C)C)C(=O)N[C@@H](CCCCNC(C)C)C(=O)N1CCC[C@H]1C(=O)N[C@H](C)N`, the “No. of rats ovulated” value in the assay filed under Rattus norvegicus [7] worked out at 4; in the assay listed under Rattus norvegicus [8] it was 1. In addition, the Relative potency in [1] came out at 0.4.
Consider `CC(=O)N[C@H](Cc1ccc2ccccc2c1)C(=O)N[C@H](Cc1ccc(Cl)cc1)C(=O)N[C@H](Cc1cccnc1)C(=O)N[C@@H](CO)C(=O)N[C@@H](Cc1ccc(NC(=O)[C@H](C)Nc2n[nH]c(N)n2)cc1)C(=O)N[C@H](Cc1ccc(NC(=O)[C@@H](C)Nc2n[nH]c(N)n2)cc1)C(=O)N[C@@H](CC(C)C)C(=O)N[C@@H](CCCCNC(C)C)C(=O)N1CCC[C@H]1C(=O)N[C@H](C)N`, for which, in [1], the Relative potency amounted to 0.36. This molecule had a Duration of action in [2] of 24 h. Moreover, the “No. of rats ovulated” value in the assay listed under Rattus norvegicus [9] came out at 2.
With `CC(=O)Nc1ccc(C[C@@H](NC(=O)[C@H](Cc2ccc(O)cc2)NC(=O)[C@H](CO)NC(=O)[C@@H](Cc2cccnc2)NC(=O)[C@@H](Cc2ccc(Cl)cc2)NC(=O)[C@@H](Cc2ccc3ccccc3c2)NC(C)=O)C(=O)N[C@@H](CC(C)C)C(=O)N[C@@H](CCCCNC(C)C)C(=O)N2CCC[C@H]2C(=O)N[C@H](C)N)cc1`, the “No. of rats ovulated” value in the assay filed under Rattus norvegicus [10] and in the assay filed under Rattus norvegicus [11] was 3 each time. Besides, the Relative potency in assay [1] is 2.8.
Molecule `CC(=O)N[C@H](Cc1ccc2ccccc2c1)C(=O)N[C@H](Cc1ccc(Cl)cc1)C(=O)N[C@H](Cc1cccnc1)C(=O)N[C@@H](CO)C(=O)N[C@@H](Cc1ccc(NC(=O)CNc2n[nH]c(N)n2)cc1)C(=O)N[C@H](Cc1ccc(NC(=O)CNc2n[nH]c(N)n2)cc1)C(=O)N[C@@H](CC(C)C)C(=O)N[C@@H](CCCCNC(C)C)C(=O)N1CCC[C@H]1C(=O)N[C@H](C)N` gave a Relative potency in assay [1] of 1.1. For the same molecule, in the assay listed under Rattus norvegicus [12], the Duration of action worked out at 48 h. Also, the “No. of rats ovulated” value in the assay filed under Rattus norvegicus [3] was found to be 5; in the assay filed under Rattus norvegicus [4], 3.
`CC(=O)N[C@H](Cc1ccc2ccccc2c1)C(=O)N[C@H](Cc1ccc(Cl)cc1)C(=O)N[C@H](Cc1cccnc1)C(=O)N[C@@H](CO)C(=O)N(C)[C@@H](Cc1ccc(Nc2n[nH]c(N)n2)cc1)C(=O)N[C@H](Cc1ccc(Nc2n[nH]c(N)n2)cc1)C(=O)N[C@@H](CC(C)C)C(=O)N[C@@H](Cc1ccc(NC(C)C)cc1)C(=O)N1CCC[C@H]1C(=O)N[C@H](C)N`: the “No. of rats ovulated” value worked out at 0 in the assay filed under Rattus norvegicus [13], 4 in the assay listed under Rattus norvegicus [14] and 2 in the assay listed under Rattus norvegicus [15].

For the origin of these results see ChEMBL document CHEMBL1128434, “Gonadotropin-releasing hormone antagonists: novel members of the azaline B family” (1995).
